Measurements from publication PMC6694902 (Journal of Taibah University Medical Sciences, 2017).
In brackets after ≈: the same amount, converted by molar mass. Several values for one entry are separate records, joined by “and”; a condition that tells them apart may be missing. Equal values may be shown once.

What was measured:
[1] = system: Klebsiella pneumoniae (MTCC 109); details: reported earlier by the authors ref 6; cited from earlier work
Cryptococcus neoformans [2] = test: Minimum inhibitory concentration; format: cell-based
How it was run: (§1)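 MIC was determined in agar wells on Sabouraud dextrose agar seeded with the fungal strain (McFarland 0.5, 1.5 × 10^6 CFU/mL). DMF stocks at 1 mg/mL were diluted two-fold to five levels (31.25–500 µg/mL) and loaded into wells, with fluconazole as reference. After 18–24 h at 37 °C, the lowest inhibitory concentration was taken as the MIC.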

[3] = system: Candida albicans (MTCC 3017); test: Minimum inhibitory concentration; format: cell-based
How it was run: as §1

[4] = system: Candida albicans (MTCC 3017); test: Agar well diffusion, zone of inhibition; format: cell-based; details: mean ± S.D., n = 6
How it was run: (§2)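 Agar well diffusion on Sabouraud dextrose agar. C. albicans MTCC 3017 came from IMTECH; C. neoformans was an Utkal University strain. Plates were seeded with 1.5 × 10^6 CFU/mL suspensions (McFarland 0.5). Test compounds were dissolved in DMF (1 mg/mL stock) and loaded into wells, with fluconazole as reference. Incubation was 37 °C for 18–24 h, and zones were measured.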

Cryptococcus neoformans [5] = test: Agar well diffusion, zone of inhibition; format: cell-based; details: mean ± S.D., n = 6
How it was run: as §2

[6] = system: Klebsiella pneumoniae (MTCC 109); test: Agar well diffusion, zone of inhibition; format: cell-based; details: mean ± S.D., n = 6
How it was run: (§3)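 Agar well diffusion on nutrient agar. K. pneumoniae MTCC 109 came from IMTECH; S. aureus (res) was an Utkal University isolate. Plates were seeded with 1.5 × 10^6 CFU/mL suspensions (McFarland 0.5). Test compounds were dissolved in DMF (1 mg/mL stock) and placed in wells, with amoxicillin and ampicillin as references. Plates were kept at 37 °C for 18–24 h, then zones were read.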

[7] = DPPH radical scavenging assay; format: biochemical; details: mean ± S.D., n = 3; for IC50 (DPPH radical scavenging): graphically determined
How it was run: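 DPPH scavenging, a modified method, was read as absorbance at 517 nm for test compounds at several concentrations. BHT served as standard, and DPPH in methanol served as control. Percent inhibition was calculated from control and sample absorbances, and IC50 was obtained graphically. Data were analysed by one-way ANOVA with Dunnett's post hoc test.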

[8] = system: Staphylococcus aureus (res); test: Minimum inhibitory concentration; format: cell-based
How it was run: (§4)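 MIC was determined in nutrient agar wells seeded with bacteria (McFarland 0.5, 1.5 × 10^6 CFU/mL). E. coli (res) and S. aureus (res) were clinical isolates; K. pneumoniae was MTCC 109. DMF stocks at 1 mg/mL were diluted two-fold to five levels (31.25–500 µg/mL) in wells, with amoxicillin and ampicillin as references. Plates were incubated at 37 °C for 18–24 h.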

[9] = system: Klebsiella pneumoniae (MTCC 109); test: Minimum inhibitory concentration; format: cell-based
How it was run: as §4

[10] = system: Staphylococcus aureus (res); test: Agar well diffusion, zone of inhibition; format: cell-based; details: mean ± S.D., n = 6; resistant to norfloxacin, ofloxacin, ampicillin, cefotaxime
How it was run: as §3

Escherichia coli (res) [11] = test: Minimum inhibitory concentration; format: cell-based
How it was run: as §4

Escherichia coli (res) [12] = test: Agar well diffusion, zone of inhibition; format: cell-based; details: mean ± S.D., n = 6; resistant to norfloxacin, ofloxacin, ampicillin, cefixime, nitrofurantoin
How it was run: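 Clinical isolate from a faecal sample (Bhubaneswar hospital). Nutrient agar plates were seeded with a 1.5 × 10^6 CFU/mL suspension matched to McFarland 0.5. Test compound was loaded into the agar wells from a DMF stock (1 mg/mL). Plates were incubated at 37 °C for 18–24 h and the inhibition zone was read. Amoxicillin and ampicillin were the reference antibiotics.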

[13] = 31.25–500 µg/mL tested, 37 °C, 18–24 h

Row | Compound | zone of inhibition, C. albicans [4] [mm] | zone of inhibition, C. neoformans (Cryptococcus neoformans [5]) [mm] | zone of inhibition, K. pneumoniae [6] | % Inhibition (DPPH) ([7]; Conc. 10 μg/mL) [%] | % Inhibition (DPPH) ([7]; Conc. 30 μg/mL) [%] | % Inhibition (DPPH) ([7]; Conc. 50 μg/mL) [%] | % Inhibition (DPPH) ([7]; Conc. 70 μg/mL) [%] | IC50 (DPPH radical scavenging) [7] [µg/mL] | zone of inhibition, S. aureus (res) [10] | zone of inhibition, E. coli (res) (Escherichia coli (res) [12]) | other results
1 | COc1ccc(/N=C/c2cc(/N=N/c3cccc([N+](=O)[O-])c3)ccc2[O][Co][O]c2ccc(/N=N/c3cccc([N+](=O)[O-])c3)cc2/C=N/c2ccc(OC)cc2)cc1 [5a(Co Lig2), bis[2-{(E)-(4-methoxyphenylimino)methyl}-4-{(E)-(3-nitrophenyl)diazenylphenoxy}cobalt]] |  |  |  |  |  |  |  |  |  |  | antibacterial activity against K. pneumoniae [1]: significant antibacterial activity
2 | Cc1cc(N=Nc2ccc([O][Co][O]c3ccc(N=Nc4ccc(Br)c(C)c4)cc3C=Nc3nc(-c4ccc(Cl)cc4)cs3)c(C=Nc3nc(-c4ccc(Cl)cc4)cs3)c2)ccc1Br [Compound 6d, Bis[4-{(4-bromo-3-methylphenyl)diazenyl}-2-{(4-(4-chlorophenyl)thiazol-2-ylimino)methyl}phenoxy]cobalt] | 12.67 ± 2.34 | 12.17 ± 2.71 | 16.17 ± 2.99 mm and 16.17 ± 2.99^∗ mm | 36.53 ± 0.02 | 43.03 ± 0.04 | 61.97 ± 0.08 | 73.78 ± 0.07 | 38 ± 1.4 | 16.83 ± 2.71 mm and 16.83 ± 2.71^∗ mm | 15.5 ± 3.21 mm and 15.5 ± 3.21^∗ mm | Minimum inhibitory concentration (MIC), C. neoformans (Cryptococcus neoformans [2]; [13]): 250 µg/mL; Minimum inhibitory concentration (MIC), C. albicans [3, 13]: 250 µg/mL; Minimum inhibitory concentration (MIC), S. aureus (res) [8, 13]: 31.25 µg/mL; Minimum inhibitory concentration (MIC), K. pneumoniae [9, 13]: 31.25 µg/mL; Minimum inhibitory concentration (MIC), E. coli (res) (Escherichia coli (res) [11]; [13]): 31.25 µg/mL
3 | Cc1cc(N=Nc2ccc(O)c(C=O)c2)ccc1Br [Compound 4e, 5-[(4-Bromo-3-methylphenyl)diazenyl]-2-hydroxybenzaldehyde] | 10.17 ± 1.84 | 12.5 ± 1.52 | 15.17 ± 2.14 mm | 17.96 ± 0.03 | 29.54 ± 0.05 | 33.64 ± 0.09 | 56.39 ± 0.08 | 72 ± 1.4 (≈ 226 µM) | 16.17 ± 2.04^∗ mm | 15.83 ± 1.47^∗ mm | MIC (Cryptococcus neoformans [2]; Cryptococcus neoformans, read-out: Minimum inhibitory concentration (MIC), C. neoformans): 250 µg/mL (≈ 783 µM); MIC ([3]; Candida albicans, MTCC3017, read-out: Minimum inhibitory concentration (MIC), C. albicans): 500 µg/mL (≈ 1570 µM); MIC ([8]; Staphylococcus aureus, read-out: Minimum inhibitory concentration (MIC), S. aureus (res), 31.25–500 µg/mL tested, 37 °C, 18–24 h): 31.2 µg/mL (≈ 97.9 µM); MIC ([9]; Klebsiella pneumoniae, MTCC109, read-out: Minimum inhibitory concentration (MIC), K. pneumoniae, 31.25–500 µg/mL tested, 37 °C, 18–24 h): 31.2 µg/mL (≈ 97.9 µM); MIC (Escherichia coli (res) [11]; Escherichia coli, read-out: Minimum inhibitory concentration (MIC), E. coli (res), 31.25–500 µg/mL tested, 37 °C, 18–24 h): 31.2 µg/mL (≈ 97.9 µM)
